Measurements from different studies.
Compare with care: the assays were run in different laboratories.
MMP1: Interstitial collagenase (MMP1, Homo sapiens, UniProt P03956)
gag-pol integrase: Gag-Pol polyprotein, integrase (gag-pol, Human immunodeficiency virus 1, UniProt P12497)
P2RX7: P2X purinoceptor 7 (P2RX7, Homo sapiens, UniProt Q99572)
IDE: Insulin-degrading enzyme (IDE, Homo sapiens, UniProt P14735)
JAK3: Tyrosine-protein kinase JAK3 (JAK3, Homo sapiens, UniProt P52333)
CSF1R: Macrophage colony-stimulating factor 1 receptor (CSF1R, Homo sapiens, UniProt P07333)
TGFBR1: TGF-beta receptor type-1 (TGFBR1, Homo sapiens, UniProt P36897)
MET: Hepatocyte growth factor receptor (MET, Homo sapiens, UniProt P08581)
crk3: crk3 (Leishmania mexicana, UniProt O15851)

COc1ccc(S(=O)(=O)N2Cc3cc(O)c(O)cc3CC2C(=O)NO)cc1 (stereo not shown) — IC50 (MMP1; enzyme activity; inhibitor): 10 µM
CC(C)(C)OC(=O)N1CCC(C(=O)N[C@@H](Cc2ccc3ccccc3c2)C(=O)O)(c2ccccc2)CC1 — IC50 (gag-pol integrase; enzyme activity; inhibitor; TR-FRET): 90.3 µM
CNC(=O)c1cc2c(Oc3ccc(NC(=O)C4(C(=O)Nc5ccc(F)cc5)CC4)cc3)ccnc2cc1OC — IC50 (Hepatocyte growth factor receptor (MET, Homo sapiens, UniProt P08581, D1228H); enzyme activity; inhibitor; radiometric): 0.004 µM
CC/C=C\C/C=C\C/C=C\C/C=C\C/C=C\CCCC(=O)O — IC50 (DNA polymerase beta (Rattus norvegicus, UniProt P06766); enzyme activity; inhibitor): 88.5 µM
O=C(Nc1ccn(Cc2ccc(O)cc2C(F)(F)F)n1)c1c(F)cccc1F — IC50 (P2RX7; ion current): > 10 µM
NC(=O)c1ccc[n+]([C@@H]2O[C@H](COP(=O)([O-])OP(=O)(O)OC[C@H]3O[C@@H](n4cnc5c(N)ncnc54)[C@H](O)[C@@H]3O)[C@@H](O)[C@H]2O)c1 — IC50 (Protein mono-ADP-ribosyltransferase PARP3 (PARP3, Homo sapiens, UniProt Q9Y6F1); enzyme activity; inhibitor): 5 µM
CCOc1ccc2c(-c3cc(C)nc(Nc4cc(OC)cc(C(F)(F)F)c4)n3)cnn2n1 — IC50 (Homeodomain-interacting protein kinase 1 (HIPK1, Homo sapiens, UniProt Q86Z02); enzyme activity; inhibitor): > 10 µM
COC(=O)[C@H](Cc1c[nH]cn1)NC(=O)CN(CC(=O)O)Cc1ccc(C(F)(F)F)cc1 — IC50 (IDE; enzyme activity; inhibitor; fluorescence): 2 µM
Oc1c2ccccc2c2c3c(cccc13)N=N2 — IC50 (JAK3; enzyme activity; inhibitor): 0.344 µM
O=C(O)[C@H](Cc1ccc2ccccc2c1)NC(=O)C1(c2ccc(F)cc2)CCN(S(=O)(=O)c2ccccc2)CC1 — IC50 (gag-pol integrase; enzyme activity; inhibitor; TR-FRET): 150 µM
Cc1noc([C@H](Cc2c[nH]cn2)NC(=O)CN(CCCc2ccccc2)CC(=O)O)n1 — IC50 (IDE; enzyme activity; inhibitor; fluorescence): 0.5 µM
O=C(Nc1ccccc1OS(=O)(=O)c1ccc(F)cc1)c1ccc2ncccc2c1 — IC50 (P2RX7; calcium signal; antagonist): 0.624 µM
O=C(O)C1=CC(=C(c2ccc(O)c(C(=O)O)c2)c2ccc(O)c(C(=O)O)c2)C=CC1=O — IC50 (Lysosomal acid lipase/cholesteryl ester hydrolase (LIPA, Homo sapiens, UniProt P38571); enzyme activity; inhibitor): 1.34 µM
CC(C)C[C@H](CC(=O)NO)C(=O)N[C@@H](Cc1ccccc1)C(=O)NCCN1CCOCC1 — IC50 (MMP1; enzyme activity; inhibitor; absorbance): 0.003 µM
CC(C)OC(=O)[C@H](Cc1c[nH]cn1)NC(=O)CN(CC(=O)O)Cc1ccccc1 — IC50 (IDE; enzyme activity; inhibitor; fluorescence): 0.3 µM
CCC[C@H](NC(=O)C1CN(C)C1)c1ncc(-c2cc3ccccc3nc2OC)[nH]1 — IC50 (Histone deacetylase 3 (HDAC3, Homo sapiens, UniProt O15379); enzyme activity; inhibitor; fluorescence): 0.16 µM
CC(C)C[C@H](NC(=O)[C@H](Cc1ccccc1)NC(=O)[C@H](Cc1ccc(O)cc1)NC(=O)CNC(=O)[C@H](CCCNC(=N)N)NC(=O)[C@H](CO)NC(=O)[C@H](CCC(N)=O)NC(=O)[C@H](CO)NC(=O)[C@H](C)NC(=O)[C@H](Cc1ccccc1)NC(=O)[C@@H]1CCCN1C(=O)[C@H](CO)NC(=O)[C@H](CCC(N)=O)NC(=O)[C@H](Cc1ccccc1)NC(=O)[C@H](CCC(=O)O)NC(=O)[C@H](CCC(=O)O)NC(=O)[C@H](CC(=O)O)NC(=O)[C@@H](NC(=O)[C@H](CCCNC(=N)N)NC(=O)[C@@H](N)Cc1ccccc1)C(C)C)C(=O)N[C@@H](Cc1ccccc1)C(=O)N[C@@H](CCCNC(=N)N)C(=O)N1CCC[C@H]1C(=O)N[C@@H](CCCNC(=N)N)C(=O)N[C@@H](CC(N)=O)C(N)=O — IC50 (Neuromedin-U receptor 2 (NMUR2, Homo sapiens, UniProt Q9GZQ4); ligand displacement; radioligand): 0.000219 µM
CCn1ncc2c1-c1cnc(N)c(c1)O[C@H](C)c1cc(F)ccc1-c1nn(C)nc1C2 — IC50 (CSF1R; enzyme activity; inhibitor; radiometric): 0.489 µM
NC(=O)NCCC[C@@H](NS(=O)(=O)c1ccc(OCc2cc(Br)cc(Br)c2)cc1)C(=O)NO — IC50 (MMP1; enzyme activity; inhibitor; fluorescence): > 500 µM
O=C(O)CN(CCCc1ccccc1)CC(=O)N[C@@H](Cc1c[nH]cn1)C(=O)NCc1ccccc1 — IC50 (IDE; enzyme activity; inhibitor; fluorescence): 0.4 µM
CCOCc1nc(O)c(-c2nnc(Cc3ccc(Cl)cn3)o2)c(O)c1-c1c(OC)cccc1OC — IC50 (Alpha-1B adrenergic receptor (ADRA1B, Homo sapiens, UniProt P35368); ligand displacement; radioligand): > 30 µM
CCCN(CCC)S(=O)(=O)c1ccc(-c2n[nH]c(=S)o2)cc1 — IC50 (P2RX7; calcium signal; antagonist): 6.11 µM
C[C@H]1C[C@@H](N2C(=N)N[C@](C)(c3cccc(Nc4ccc(C5CC5)nc4)c3Cl)CC2=O)CCO1 — IC50 (Sodium channel protein type 10 subunit alpha (SCN10A, Homo sapiens, UniProt Q9Y5Y9); ion current; inhibitor; patch clamp): 8 µM
COc1ccc2c(Oc3ccc4c(C(=O)Nc5ccccc5N)cccc4c3)ccnc2c1 — IC50 (JAK3; enzyme activity; inhibitor): > 0.5 µM
CNCCCC(c1ccccc1)(c1ccccc1)c1ccccc1 — IC50 (Kinesin-like protein KIF11 (KIF11, Homo sapiens, UniProt P52732); ATPase activity; inhibitor): 0.386 µM
CC[C@H](C)[C@H](NC(C)=O)C(=O)N[C@@H](CCC(=O)O)C(=O)N[C@H](C(=O)N[C@H](C=O)CC(=O)O)[C@@H](C)O — IC50 (Caspase-9 (CASP9, Homo sapiens, UniProt P55211); enzyme activity; inhibitor): 0.0217 µM
Cc1ccc(/C=C2\C=C(CC(=O)O)c3cc(F)ccc32)cc1 — IC50 (Prostaglandin G/H synthase 2 (Ptgs2, Mus musculus, UniProt Q05769); enzyme activity; inhibitor): ~26 µM
Nc1ncnc2c1c(COc1cccc(Cl)c1)nn2C1CCOCC1 — IC50 (TGFBR1; cell-free assay; TR-FRET): 0.82 µM
COC(=O)[C@H](Cc1c[nH]cn1)NC(=O)CN(Cc1ccccc1)c1c(O)c(=O)c1=O — IC50 (IDE; enzyme activity; inhibitor; fluorescence): 12.5 µM
CC(C)(C)n1nc(-c2ccc3nc(OC4CC4)ccc3c2)c(C(N)=O)c1N — IC50 (JAK3; cell-free assay): > 10 µM
Cc1cc(Oc2ccc(NC(=O)c3sc(-c4ccccc4)nc3C)cc2)c2nncn2n1 — IC50 (MET; enzyme activity; inhibitor; mobility shift): 0.88 µM
COC(=O)[C@H](CCCNC(=N)N)NC(=O)CN(CC(=O)O)Cc1ccccc1 — IC50 (IDE; enzyme activity; inhibitor; fluorescence): 36.3 µM
FC(F)(F)c1cccc(-c2nnc(S)o2)c1 — IC50 (P2RX7; calcium signal; antagonist): 1.5 µM
O=C(Nc1cc(-c2ccc(Cl)cc2)[nH]n1)c1cccnc1 — IC50 (crk3; enzyme activity; inhibitor; radiometric): 2.4 µM
O=C(Nc1ccccc1)c1cc([N+](=O)[O-])ccc1Cl — IC50 (Peroxisome proliferator-activated receptor alpha (PPARA, Homo sapiens, UniProt Q07869); ligand displacement; TR-FRET): 0.026 µM
CCCc1ccc(S(=O)(=O)Oc2ccccc2NC(=O)c2ccc3ncccc3c2)cc1 — IC50 (P2RX7; calcium signal; antagonist): 2.17 µM
CN1CCN(c2ccc(Nc3ncc4cc(C#N)c(=O)n(C5CCCC5)c4n3)cc2)CC1 — IC50 (TGFBR1; enzyme activity; inhibitor): 1.84 µM
Cc1cc(Oc2ccc(NC(=O)c3cc(-c4cccs4)no3)cc2F)c2nncn2n1 — IC50 (MET; enzyme activity; inhibitor; mobility shift): 0.54 µM
COC(=O)[C@H](Cc1c[nH]cn1)NC(=O)CN(CC(=O)O)Cc1ccc(C(C)(C)C)cc1 — IC50 (IDE; enzyme activity; inhibitor; fluorescence): 2.9 µM
COC(=O)c1ccc(NC(=O)NC2=CC(=O)CC(C)(C)C2)cc1 — IC50 (crk3; enzyme activity; inhibitor; radiometric): 3.3 µM
Cc1cc(Oc2ccc(NC(=O)c3sc(-c4ccc(F)cc4)nc3C)cc2)c2nncn2n1 — IC50 (MET; enzyme activity; inhibitor; mobility shift): 0.79 µM
Cc1ccc(C(=O)Nc2ccc(Oc3cc4cnn(C)c4cc3-c3cn[nH]c3)c(F)c2)c(=O)n1-c1ccc(F)cc1 — IC50 (CSF1R; phosphorylation in cells; inhibitor; western blot): 0.3 µM
Cc1cnc(-c2ccc(-c3ccc(NC(=O)Nc4c(F)cc(F)cc4F)cc3F)c3c2C(=O)NC3)[nH]1 — IC50 (MET; enzyme activity; inhibitor): 0.0136 µM
CC(C)(C)OC(=O)[C@H](Cc1c[nH]cn1)NC(=O)CN(CCCc1ccccc1)CC(=O)O — IC50 (IDE; enzyme activity; inhibitor; fluorescence): 0.4 µM
Sc1nnc(-c2ccccn2)o1 — IC50 (P2RX7; calcium signal; antagonist): 11.8 µM
O=C(O)[C@H](Cc1ccccc1)NC(=O)C1(c2ccccc2)CCN(S(=O)(=O)c2ccccc2)CC1 — IC50 (gag-pol integrase; enzyme activity; inhibitor; TR-FRET): 189 µM
